This is an account of results in ChEMBL document CHEMBL4373712, “Bioactivatable Pseudotripeptidization of Cyclic Dipeptides To Increase the Affinity toward Oligopeptide Transporter 1 for Enhanced Oral Absorption: An Application to Cyclo(l-Hyp-l-Ser) (JBP485)” (J Med Chem, 2019).

Data set [1] can be described thus: Half life in pH 6.8 simulated intestinal fluid at 5 mM by HPLC analysis. Type of data set: ADME. Put shortly: (§1)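 Compound at 5 mM in 0.1 M HCl, pH 4.5 acetate buffer, pH 5.8/6.8/7.2 phosphate buffers, SGF (pH 1.2) and SIF (pH 6.8), prepared per Chinese Pharmacopoeia. Samples taken at 0-20 h and analyzed by HPLC-UV. k = 2.303×slope of log C versus time; t1/2 = 0.693/k.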

Data set [2] can be described thus: Terminal half life in Beagle dog assessed as JBP485 level at 12 mg/kg equiv of JBP485 administered orally by UPLC-MS/MS analysis. It counts as ADME, organism-based, Canis lupus familiaris. The note with it: in vivo, po. An outline of the steps: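 Male beagle dogs, 2 years old, 8–10 kg, dosed orally at 12 mg/kg (prodrug calculated as JBP485) in aqueous solution. Jugular blood taken 0.167–8 h into heparin, centrifuged, plasma JBP485 by UPLC-MS/MS; n=6.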

For data set [3], the target named is T1, Solute carrier family 22 member 1 (Homo sapiens, UniProt O15245).
T1 sequence (O15245 whole entry): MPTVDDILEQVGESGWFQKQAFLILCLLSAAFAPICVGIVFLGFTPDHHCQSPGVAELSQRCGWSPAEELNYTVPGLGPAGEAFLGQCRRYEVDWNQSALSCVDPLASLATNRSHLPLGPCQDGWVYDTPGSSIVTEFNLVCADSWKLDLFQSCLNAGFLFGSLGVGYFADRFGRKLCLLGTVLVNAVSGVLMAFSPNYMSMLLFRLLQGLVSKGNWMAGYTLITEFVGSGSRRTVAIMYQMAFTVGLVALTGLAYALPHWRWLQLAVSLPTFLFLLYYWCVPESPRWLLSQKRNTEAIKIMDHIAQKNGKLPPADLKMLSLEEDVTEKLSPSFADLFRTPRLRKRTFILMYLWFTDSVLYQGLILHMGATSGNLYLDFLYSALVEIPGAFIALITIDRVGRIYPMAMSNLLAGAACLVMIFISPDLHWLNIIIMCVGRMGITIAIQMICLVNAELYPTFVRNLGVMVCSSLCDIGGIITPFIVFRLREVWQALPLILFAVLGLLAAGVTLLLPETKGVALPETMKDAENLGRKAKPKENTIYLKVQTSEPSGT
Kind of data set: Substrate activity at OCT1 in human Caco2 cells assessed as protein-mediated drug uptake at 0.5 mM measured after 10 mins in absence of OCT1 substrate metformin by UPLC-MS/MS analysis. Type of data set: ADME, cell-based. Conditions: caco-2, 10 min, 500 µM; call rule not given here. Put shortly:
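Caco-2 cells in 24-well plates took up 0.5 mM compound for 10 min at 37 °C, with or without 50 mM captopril ([…]) or metformin (OCT1-3 substrate). Cells were washed in ice-cold PBS and homogenised in water; lysate protein was measured and drug assayed by UPLC-MS/MS. n=3.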

The nature of data set [4]: Half life in pH 1.2 simulated gastric fluid at 5 mM by HPLC analysis. Type of data set: ADME. An outline of the steps:
as §1

A short description of data set [5]: Half life in Sprague-Dawley rat plasma at 5 mM by HPLC analysis. Type of data set: ADME, cell-free. Put shortly: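 Jejunum and liver homogenates from male SD rats in pH 7.4 PBS, adjusted to 200 µg/mL protein, and rat plasma. Each incubated with compound at 5 mM at 37 °C.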
In data set [6] the target is T2, Solute carrier family 15 member 1 (Homo sapiens, UniProt P46059).
T2 sequence (P46059 whole entry): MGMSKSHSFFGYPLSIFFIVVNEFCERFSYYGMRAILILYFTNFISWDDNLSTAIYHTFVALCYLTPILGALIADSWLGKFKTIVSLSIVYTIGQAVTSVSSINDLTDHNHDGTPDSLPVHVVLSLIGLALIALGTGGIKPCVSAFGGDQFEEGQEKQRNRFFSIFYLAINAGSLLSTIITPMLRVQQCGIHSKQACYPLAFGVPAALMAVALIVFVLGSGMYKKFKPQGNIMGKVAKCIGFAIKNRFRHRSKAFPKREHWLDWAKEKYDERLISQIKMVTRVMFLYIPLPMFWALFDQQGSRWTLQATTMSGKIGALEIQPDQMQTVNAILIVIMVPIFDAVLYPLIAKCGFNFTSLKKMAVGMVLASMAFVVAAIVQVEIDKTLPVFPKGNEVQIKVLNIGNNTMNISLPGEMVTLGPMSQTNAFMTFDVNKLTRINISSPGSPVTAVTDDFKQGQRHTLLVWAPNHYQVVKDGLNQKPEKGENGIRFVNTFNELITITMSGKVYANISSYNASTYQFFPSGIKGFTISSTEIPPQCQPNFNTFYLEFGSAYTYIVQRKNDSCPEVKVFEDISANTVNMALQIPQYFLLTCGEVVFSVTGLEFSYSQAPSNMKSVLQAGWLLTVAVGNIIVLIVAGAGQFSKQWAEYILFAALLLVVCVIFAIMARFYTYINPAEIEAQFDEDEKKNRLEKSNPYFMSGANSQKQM
Kind of data set: Substrate activity at PEPT1 in human Caco2 cells assessed as protein-mediated drug uptake at 0.5 mM measured after 10 mins in pH 7.4 HBSS buffer by UPLC-MS/MS analysis. The note with it: caco-2, pH 7.4, 10 min, 500 µM. It counts as ADME, cell-based. Put shortly:
(§2)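 Caco-2 cells incubated 10 min with 0.5 mM compound in HBSS at pH 6.0 or pH 7.4, washed three times in ice-cold PBS pH 7.4, homogenised. Protein by DC assay; drug by UPLC-MS/MS; n=3.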

The nature of data set [7]: Apparent permeability across human Caco2 cells at 0.5 mM measured after 5 to 60 mins by UPLC-MS/MS analysis. The note with it: caco-2, 500 µM. Type of data set: ADME, cell-based. An outline of the steps: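 Caco-2 cells grown on 0.4 µm transwell inserts; monolayers used only with TEER >300 Ω/cm². Compound at 0.5 mM in apical pH 6.0 HBSS, basolateral pH 7.4 HBSS, 37 °C. Basolateral samples taken at 5, 15, 30, 45 and 60 min. Quantified by UPLC-MS/MS; Papp from steady-state flux, area and initial donor concentration. Three repeats.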

Data set [8] is described as follows: Cmax in Beagle dog assessed as JBP485 level at 12 mg/kg equiv of JBP485 administered orally by UPLC-MS/MS analysis. It counts as ADME, organism-based, Canis lupus familiaris. Details: dose 12 mg/kg, route oral. Conditions: in vivo, po. An outline of the steps:
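Male beagle dogs, 2 years old, 8-10 kg, n=6. Single oral dose of 12 mg/kg (prodrug dosed as JBP485 equivalent) given in aqueous solution. Jugular venipuncture blood taken at 0.167-8 h into sodium heparin tubes. Plasma JBP485 measured by UPLC-MS/MS; AUC0-t and Cmax from the concentration-time profiles.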

Data set [9] can be described thus: Half life in pH 6.8 phosphate buffer at 5 mM by HPLC analysis. Type of data set: physicochemical. Put shortly: as §1
In data set [10] the target is T2, Solute carrier family 15 member 1. Kind of data set: Substrate activity at PEPT1 in human Caco2 cells assessed as protein-mediated drug uptake at 0.5 mM measured after 10 mins in pH 6 HBSS buffer by UPLC-MS/MS analysis. It counts as ADME, cell-based. The note with it: caco-2, pH 6, 10 min, 500 µM. An outline of the steps:
as §2

Structures are written as SMILES.

As to `CC(C)[C@H](N)C(=O)OC[C@@H]1NC(=O)[C@@H]2C[C@@H](O)CN2C1=O`, the half-life (in general, how long it takes for the measured level to halve) at 5000 µM is 474 min in data set [1], > 1200 min in data set [4], 174 min in [5] and 462 min in data set [9]. Also, the “beta t1/2” value in [2] was 1.68 h. The Drug uptake result is “Not Active” in data set [3], “Not Active” in [6] and “Active” in data set [10]. Further, in [7], the Papp result is recorded as “Permeable”. In data set [8], the Cmax amounted to 85.9 nM/ml.

For the compound `O=C1N[C@@H](CO)C(=O)N2C[C@H](O)C[C@@H]12`, the half-life at 5000 µM in data set [1], in data set [4], in data set [5] and in data set [9] was > 1200 min throughout. For the same compound, the figures for the Drug uptake result in [3], in data set [6] and in data set [10] were “Not Active”, “Not Active” and “Active”, respectively. In addition, the Papp result in data set [7] is recorded as “Impermeable”.
